Test results: ChEMBL document CHEMBL1134507, “Potential new antitumor agents from an innovative combination of demethylcantharidin, a modified traditional Chinese medicine, with a platinum moiety” (J Med Chem, 2001)
Active and inactive are the calls of the source. The rule behind the calls is not given here.

Assays:
Mus musculus [1] = test: In vivo antitumor activity in SK-Hep-1 sc-Inoculated Xenograft in male nude mice dosed at 8 mg/kg (ip)on days 1,5 and 9; assay type: functional
In short: (§1)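 SK-Hep-1 human liver tumor cells inoculated sc into male nude mice. Dosing began once tumors reached 5 mm × 5 mm, given ip on days 1, 5 and 9. Vehicle was normal saline for the reference platinum drug and 5% dextrose for the other Pt complexes. Controls received saline or 5% dextrose. Recorded: T/C (%), body-weight change at nadir, and deaths per group.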

Mus musculus [2] = test: In vivo antitumor activity in SK-Hep-1 sc-Inoculated Xenograft in male nude mice dosed at 4 mg/kg (ip)on days 1,5 and 9; Not active; assay type: functional, organism-based; set-up: dose 4 mg/kg; in short: as §1
Mus musculus [3] = test: In vivo antitumor activity in SK-Hep-1 sc-Inoculated Xenograft in male nude mice dosed at 10 mg/kg (ip)on days 1,5 and 9; Acutely toxic; assay type: functional, organism-based; set-up: dose 10 mg/kg; in short: as §1
Mus musculus [4] = test: Ratio of the relative tumor volume in the Tx group over the control group at day 60, at 4 mg/kg dose (ip) given on days 1, 5 and 9 (In vivo antitumor activity in nude mice); assay type: functional; in short: as §1
Mus musculus [5] = test: Ratio of the relative tumor volume in the Tx group over the control group at day 60, at 2 mg/kg dose (ip) given on days 1, 5 and 9 (In vivo antitumor activity in nude mice); assay type: functional; in short: as §1
Mus musculus [6] = test: Ratio of the relative tumor volume in the Tx group over the control group at day 60, at 8 mg/kg dose (ip) given on days 1, 5 and 9 (In vivo antitumor activity in nude mice); assay type: functional; in short: as §1
Mus musculus [7] = test: In vivo antitumor activity in SK-Hep-1 sc-Inoculated Xenograft in male nude mice dosed at 2 mg/kg (ip)on days 1,5 and 9; Not active; assay type: functional, organism-based; set-up: dose 2 mg/kg; in short: as §1
Mus musculus [8] = test: Toxicity in male nude mice measured as N (no. of deaths), at 120 mg/kg (ip) given on days 1, 5 and 9; assay type: organism-based; set-up: dose 120 mg/kg; details: in vivo; in short: as §1
L1210 [9] = test: Growth inhibitory activity against L1210 mouse leukemia cancer cell line; assay type: functional, cell-based
In short: (§2)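 Tetrazolium (MTT) assay. Drug treatment began 24 h after cell seeding, exposure lasted 72 h, and the MTT test followed. Read-out was IC50.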

MDA-MB-231 = test: Growth inhibitory activity against MDA-MB-231 human breast cancer cell line; assay type: functional, cell-based; in short: as §2
Mus musculus [10] = test: Toxicity in male nude mice measured as N (no. of deaths), at 75 mg/kg (ip) given on days 1, 5 and 9; assay type: organism-based; set-up: dose 75 mg/kg; details: in vivo; in short: as §1
Mus musculus [11] = test: Toxicity in male nude mice measured as N (no. of deaths), at 100 mg/kg (ip) given on days 1, 5 and 9; assay type: organism-based; set-up: dose 100 mg/kg; details: in vivo; in short: as §1
COLO 320DM = test: Growth inhibitory activity against COLO-320-DM human colon cancer cell line; assay type: functional, cell-based; in short: as §2
NCI-H460 [12] = test: Cytotoxicity against NCI-H460-resistant Human Nonsmall Cell Lung Cancer cell line assessed by MTT assay after 96 hr of compound exposure (resistance level); assay type: functional, cell-based
In short: (§3)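 MTT cytotoxicity assay run on cisplatin-sensitive parental cells and cisplatin-resistant sublines. Drug exposure was 72 h for L1210 and 96 h for NCI:H460. IC50 determined for each cell line. Fold resistance = IC50 in resistant cells divided by IC50 in parental cells.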

Mus musculus [13] = test: Toxicity in male nude mice measured as N (no. of deaths), at 50 mg/kg (ip) given on days 1, 5 and 9; assay type: organism-based; set-up: dose 50 mg/kg; details: in vivo; in short: as §1
NCI-H460 [14] = test: Cytotoxicity against NCI-H460-sensitive Human Nonsmall Cell Lung Cancer cell line assessed by MTT assay after 96 hr of compound exposure; assay type: functional, cell-based; in short: as §3
Mus musculus [15] = test: Toxicity in male nude mice measured as N (no. of deaths), at 25 mg/kg (ip) given on days 1, 5 and 9; assay type: organism-based; set-up: dose 25 mg/kg; details: in vivo; in short: as §1
SK-HEP1 = test: Growth inhibitory activity against SK-Hep1 human liver cancer cell line; assay type: functional, cell-based; in short: as §2
L1210 [16] = test: Cytotoxicity against […]sensitive mouse leukemia, assessed by MTT assay after 72 hr of compound exposure; assay type: functional, cell-based; in short: as §3
NCI-H460 [17] = test: Growth inhibitory activity against NCI-H460 human lung cancer cell line; assay type: functional, cell-based; in short: as §2
SK-OV-3 = test: Growth inhibitory activity against SK-OV-3 human ovarian cancer cell line; assay type: functional, cell-based; in short: as §2
NTERA-2-cl-D1 = test: Growth inhibitory activity against […]-cl-D1 human testicular cancer cell line; assay type: functional, cell-based; in short: as §2
L1210 [18] = test: Cytotoxicity against […]resistant mouse leukemia, assessed by MTT assay after 72 h of compound exposure (resistance level); assay type: functional, cell-based; in short: as §3
Mus musculus [19] = test: Ratio of the relative tumor volume in the Tx group over the control group at day 60, at 50 mg/kg dose (ip) given on days 1, 5 and 9 (In vivo antitumor activity in nude mice); assay type: functional, organism-based; set-up: dose 50 mg/kg
Mus musculus [20] = test: Ratio of the relative tumor volume in the Tx group over the control group at day 60, at 100 mg/kg dose (ip) given on days 1, 5 and 9 (In vivo antitumor activity in nude mice); assay type: functional, organism-based; set-up: dose 100 mg/kg
Mus musculus [21] = test: In vivo antitumor activity in SK-Hep-1 sc-Inoculated Xenograft in male nude mice dosed at 25 mg/kg (ip)on days 1,5 and 9; Not active; assay type: functional, organism-based; set-up: dose 25 mg/kg
In short: (§4)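 Male nude mice bearing subcutaneous SK-Hep-1 human liver tumor xenografts. Dosing started once tumors reached 5 mm × 5 mm, given ip on days 1, 5 and 9. Cisplatin was given in normal saline and other Pt complexes in 5% dextrose; controls received either vehicle. T/C (%), weight change at nadir and deaths recorded.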

Mus musculus [22] = test: Ratio of the relative tumor volume in the Tx group over the control group at day 60, at 75 mg/kg dose (ip) given on days 1, 5 and 9 (In vivo antitumor activity in nude mice); assay type: functional, organism-based; set-up: dose 75 mg/kg
Mus musculus [23] = test: In vivo antitumor activity in SK-Hep-1 sc-Inoculated Xenograft in male nude mice dosed at 120 mg/kg (ip)on days 1,5 and 9; assay type: functional, organism-based; set-up: dose 120 mg/kg; in short: as §4
Mus musculus [24] = test: Ratio of the relative tumor volume in the Tx group over the control group at day 60, at 25 mg/kg dose (ip) given on days 1, 5 and 9 (In vivo antitumor activity in nude mice); assay type: functional, organism-based; set-up: dose 25 mg/kg
Mus musculus [25] = test: In vivo antitumor activity in SK-Hep-1 sc-Inoculated Xenograft in male nude mice dosed at 100 mg/kg (ip)on days 1,5 and 9; assay type: functional, organism-based; set-up: dose 100 mg/kg; in short: as §4
Mus musculus [26] = test: In vivo antitumor activity in SK-Hep-1 sc-Inoculated Xenograft in male nude mice dosed at 75 mg/kg (ip)on days 1,5 and 9; Not active; assay type: functional, organism-based; set-up: dose 75 mg/kg; in short: as §4
Mus musculus [27] = test: In vivo antitumor activity in SK-Hep-1 sc-Inoculated Xenograft in male nude mice dosed at 50 mg/kg (ip)on days 1,5 and 9; Not active; assay type: functional, organism-based; set-up: dose 50 mg/kg; in short: as §4
Mus musculus [28] = test: Ratio of the relative tumor volume in the Tx group over the control group at day 60, at 120 mg/kg dose (ip) given on days 1, 5 and 9 (In vivo antitumor activity in nude mice); assay type: functional, organism-based; set-up: dose 120 mg/kg
Mus musculus [29] = test: Toxicity in male nude mice measured as N (no. of deaths), at 10 mg/kg (ip) given on days 1, 5 and 9; assay type: organism-based; set-up: dose 10 mg/kg; details: in vivo; in short: as §1
Mus musculus [30] = test: Toxicity in male nude mice measured as N (no. of deaths), at 8 mg/kg (ip) given on days 1, 5 and 9; assay type: organism-based; set-up: dose 8 mg/kg; details: in vivo; in short: as §1
Mus musculus [31] = test: Toxicity in male nude mice measured as N (no. of deaths), at 2 mg/kg (ip) given on days 1, 5 and 9; assay type: organism-based; set-up: dose 2 mg/kg; details: in vivo; in short: as §1
L1210 [32] = test: Cytotoxicity against Cisplatin-resistant L1210-resistant mouse leukemia, assessed by MTT assay after 72 hr of compound exposure (resistance level); assay type: functional, cell-based; in short: as §3
Mus musculus [33] = test: Toxicity in male nude mice measured as N (no. of deaths), at 4 mg/kg (ip) given on days 1, 5 and 9; assay type: organism-based; set-up: dose 4 mg/kg; details: in vivo; in short: as §1
Mus musculus [34] = test: In vivo antitumor activity in SK-Hep-1 sc-Inoculated Xenograft in male nude mice dosed at 4 mg/kg (ip)on days 1,5 and 9; assay type: functional, organism-based; set-up: dose 4 mg/kg; in short: as §4
Mus musculus [35] = test: Ratio of the relative tumor volume in the Tx group over the control group at day 60, at 10 mg/kg dose (ip) given on days 1, 5 and 9 (In vivo antitumor activity in nude mice); assay type: functional, organism-based; set-up: dose 10 mg/kg
Mus musculus [36] = test: In vivo antitumor activity in SK-Hep-1 sc-Inoculated Xenograft in male nude mice dosed at 10 mg/kg (ip)on days 1,5 and 9; assay type: functional, organism-based; set-up: dose 10 mg/kg; in short: as §4

## O=C1OC(=O)C2C3CCC(O3)C12 (stereo unspecified) [DEMETHYL-CANTHARIDIN]
Mus musculus [1]
  Weight change at nadir: -20%
Mus musculus [2]
  Weight change at nadir: inactive
Mus musculus [3]
  Weight change at nadir: Toxic
Mus musculus [4]
  T/C: 66.1%
Mus musculus [5]
  T/C: 63.2%
Mus musculus [6]
  T/C: 34.8%
Mus musculus [7]
  Weight change at nadir: inactive

## CARBOPLATIN [listing 1 of 2 here]
Mus musculus [8]
  No. of deaths: 4
L1210 [9]
  IC50: 10.1 µM
MDA-MB-231
  IC50: 1080 µM
Mus musculus [10]
  No. of deaths: 2
Mus musculus [11]
  No. of deaths: 5
COLO 320DM
  IC50: 188 µM
NCI-H460 [12]
  IC50: 54.6 µM
Mus musculus [13]
  No. of deaths: 2
NCI-H460 [14]
  IC50: 17.8 µM
Mus musculus [15]
  No. of deaths: 1
SK-HEP1
  IC50: 501 µM
L1210 [16]
  IC50: 17.8 µM
NCI-H460 [17]
  IC50: 60.3 µM
SK-OV-3
  IC50: 149 µM
NTERA-2-cl-D1
  IC50: 2750 nM
L1210 [18]
  IC50: 138 µM

## CARBOPLATIN [listing 2 of 2 here]
Mus musculus [19]
  T/C: 109%
Mus musculus [20]
  T/C: 67.8%
Mus musculus [21]
  Weight change at nadir: inactive
Mus musculus [22]
  T/C: 44.9%
Mus musculus [23]
  Weight change at nadir: -40%
Mus musculus [24]
  T/C: 87.5%
Mus musculus [25]
  Weight change at nadir: -21%
Mus musculus [26]
  Weight change at nadir: inactive
Mus musculus [27]
  Weight change at nadir: inactive
Mus musculus [28]
  T/C: 62.8%

## CISPLATIN [listing 1 of 2 here]
L1210 [9]
  IC50: 0.51 µM
MDA-MB-231
  IC50: 65.7 µM
COLO 320DM
  IC50: 11.9 µM
NCI-H460 [12]
  IC50: 4.96 µM
NCI-H460 [14]
  IC50: 0.59 µM
Mus musculus [29]
  No. of deaths: 4
Mus musculus [30]
  No. of deaths: 4
Mus musculus [31]
  No. of deaths: 1
L1210 [32]
  IC50: 14.5 µM
SK-HEP1
  IC50: 54.1 µM
L1210 [16]
  IC50: 1.01 µM
NCI-H460 [17]
  IC50: 11.3 µM
SK-OV-3
  IC50: 15.2 µM
Mus musculus [33]
  No. of deaths: 4
NTERA-2-cl-D1
  IC50: 190 nM

## CISPLATIN [listing 2 of 2 here]
Mus musculus [1]
  Weight change at nadir: -35%
Mus musculus [34]
  Weight change at nadir: -25%
Mus musculus [4]
  T/C: 81.1%
Mus musculus [35]
  T/C: 39.6%
Mus musculus [5]
  T/C: 87.5%
Mus musculus [36]
  Weight change at nadir: -40%
Mus musculus [6]
  T/C: 47.1%
Mus musculus [7]
  Weight change at nadir: inactive
